Data set [1] has as its target 72 kDa type IV collagenase (Homo sapiens, UniProt P08253). The data set is described as follows: Inhibitory concentration against MMP-2. A digest of the protocol: (§1)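 Continuous fluorescence assay of commercially sourced enzyme cleaving a synthetic peptide whose fluorophore (7-methoxycoumarin or 2-aminobenzoyl) is quenched by 2,4-dinitrophenyl. Signal is read at the fluorophore's excitation/emission wavelengths. MMP-2 was preactivated with APMA. MMP-3 used substrate Mca-PKPLAL-Dpa-AR-NH2.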

Another data set has as its target Collagenase 3 (Bos taurus, UniProt O77656). Description: Inhibitory concentration against MMP-13 of bovine articular cartilage explants.
For a further data set, the species on record is Bos taurus. Description: Selectivity ratio for IC50 of MMP-2 to that of MMP-13. A digest of the protocol:
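Both IC50s come from continuous fluorescence assays using quenched peptide substrates (7-methoxycoumarin or 2-aminobenzoyl fluorophore, 2,4-dinitrophenyl quencher), read by plate fluorimeter. MMP-13 was prepared in-house. MMP-2 was commercial and activated with […]. […] The ratio is MMP-2 IC50 over MMP-13 IC50.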

Data set [2] has as its target Matrix metalloproteinase-14 (Homo sapiens, UniProt P50281). Description: Inhibitory concentration against MMP-14.
Another data set concerns the target T1, Interstitial collagenase (Homo sapiens, UniProt P03956).
T1 sequence (P03956 whole entry): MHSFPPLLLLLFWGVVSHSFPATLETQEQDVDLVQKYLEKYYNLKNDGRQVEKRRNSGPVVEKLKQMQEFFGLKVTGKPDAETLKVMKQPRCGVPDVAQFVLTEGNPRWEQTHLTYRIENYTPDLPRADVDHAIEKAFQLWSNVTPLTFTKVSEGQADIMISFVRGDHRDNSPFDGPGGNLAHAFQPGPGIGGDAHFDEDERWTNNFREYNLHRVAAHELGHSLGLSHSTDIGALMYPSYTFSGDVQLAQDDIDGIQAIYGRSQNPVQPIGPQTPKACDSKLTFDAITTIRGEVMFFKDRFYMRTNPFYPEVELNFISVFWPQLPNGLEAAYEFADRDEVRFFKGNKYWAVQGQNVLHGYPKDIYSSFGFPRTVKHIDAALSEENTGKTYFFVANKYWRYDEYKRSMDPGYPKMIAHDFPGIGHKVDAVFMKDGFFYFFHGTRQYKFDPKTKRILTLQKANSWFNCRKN
The data set is described as follows: Inhibitory concentration against MMP-1. Put shortly:
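Continuous fluorescence assay with in-house prepared enzyme. The synthetic peptide substrate carries a 7-methoxycoumarin or 2-aminobenzoyl fluorophore quenched by energy transfer to 2,4-dinitrophenyl. Read in plate fluorimeter at fluorophore excitation/emission wavelengths.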

The nature of data set [3]: Total clearance from rat upon iv administration at 2 mg/kg. Format: ADME, organism-based. Details: dose 2 mg/kg, route intravenous. Particulars: in vivo. Put shortly: (§2)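 Rats were dosed intravenously at 2 mg/kg and orally at 5 mg/kg. Clearance and iv half-life come from the intravenous arm, oral half-life from the oral arm, and bioavailability from comparison of the two routes.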

Data set [4] can be described thus: Half-life in rat upon oral administration at 5 mg/kg. Format: ADME, organism-based. Details: dose 5 mg/kg, route oral. The following applies: in vivo. A digest of the protocol:
as §2

Data set [5] is described as follows: Oral bioavailability in rat. Format: ADME, organism-based. Particulars: in vivo. A digest of the protocol:
as §2

Data set [6] in a line: Half-life in rat upon iv administration. It is filed as ADME, organism-based. Particulars: in vivo. A digest of the protocol:
as §2

A short description of data set [7]: Inhibitory concentration against MMP-3. A digest of the protocol: as §1
Data set [8] can be described thus: Inhibitory concentration against MMP-9. A digest of the protocol: as §1
The nature of data set [9]: Inhibitory concentration against MMP-7. Put shortly: as §1

Molecules are shown by their SMILES.

Chain of 72 kDa type IV collagenase (P08253 whole entry): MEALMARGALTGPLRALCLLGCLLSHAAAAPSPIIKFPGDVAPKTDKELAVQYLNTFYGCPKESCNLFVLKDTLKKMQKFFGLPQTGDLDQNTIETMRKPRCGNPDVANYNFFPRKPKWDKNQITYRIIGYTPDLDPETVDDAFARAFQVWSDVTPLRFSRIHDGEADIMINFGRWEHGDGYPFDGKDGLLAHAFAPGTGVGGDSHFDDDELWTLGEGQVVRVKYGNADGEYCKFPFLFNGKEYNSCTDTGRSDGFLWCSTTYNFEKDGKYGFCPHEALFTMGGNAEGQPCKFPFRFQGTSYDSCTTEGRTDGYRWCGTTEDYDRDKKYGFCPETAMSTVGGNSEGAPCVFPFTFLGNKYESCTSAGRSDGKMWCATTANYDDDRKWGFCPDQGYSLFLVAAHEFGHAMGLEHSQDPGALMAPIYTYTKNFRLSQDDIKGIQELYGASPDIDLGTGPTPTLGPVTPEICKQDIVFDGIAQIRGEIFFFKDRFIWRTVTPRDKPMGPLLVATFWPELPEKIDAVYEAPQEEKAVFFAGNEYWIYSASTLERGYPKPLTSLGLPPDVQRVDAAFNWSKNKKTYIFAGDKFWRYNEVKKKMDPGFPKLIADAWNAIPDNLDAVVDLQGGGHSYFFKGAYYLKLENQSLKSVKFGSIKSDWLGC

In general, IC50 refers to the concentration that inhibits the measured activity by half. Higher therefore signals weaker potency in that assay. With `O=C(Nc1ccc(-c2ccc(S(=O)(=O)N[C@@H](CO)C(=O)O)cc2)cc1)c1cc2ccccc2o1`, the values for the IC50 (in [1]; against Collagenase 3) were 27.8 nM and 4.5 nM, respectively.

With `Cc1cc(C)c(N(Cc2ccccc2)S(=O)(=O)c2ccc(OCCNC(=O)c3cc4ccccc4o3)cc2)c(C(=O)NO)c1`, on Collagenase 3, it took 10000 nM to reach half-maximal inhibition (IC50).

On to `CC(C)[C@H](NS(=O)(=O)c1ccc(-c2ccc(NC(=O)c3csnn3)cc2)cc1)C(=O)O`, for which it took 2.14 nM to reach half-maximal inhibition in [1] (IC50).

Turning to `COc1cccc2cc(C(=O)Nc3ccc(-c4ccc(S(=O)(=O)N[C@H](C(=O)O)C(C)C)cc4)cc3)oc12`, the Selectivity in the data set listed under Bos taurus was determined as 0.6. Also, the half-inhibitory concentration (IC50) in [1] is 12.1 nM; at Collagenase 3 it was 20.2 nM; in data set [2] it was 10900 nM.

As for `O=C(O)CNS(=O)(=O)c1ccc(-c2ccc(NC(=O)c3cc4ccccc4o3)cc2)cc1`, on Collagenase 3, the 50% inhibitory concentration (IC50) came out at 22 nM.

Regarding `CC(C)[C@H](NS(=O)(=O)c1ccc(-c2ccc(NCc3cc4ccccc4o3)cc2)cc1)C(=O)O`, the results for the 50% inhibitory concentration (IC50) (in data set [1]; against Collagenase 3; in data set [2]) were 23.3 nM, 4.9 nM and 6600 nM, respectively.

With `CC(C)[C@H](NS(=O)(=O)c1ccc(-c2ccc(NC(=O)c3cc4cc(NS(C)(=O)=O)ccc4o3)cc2)cc1)C(=O)O`, the Selectivity in the data set listed under Bos taurus was 9.1. Moreover, the IC50 in data set [1] came out at 3.9 nM; against Collagenase 3 it was 0.43 nM.

On to `CC(C)[C@H](NS(=O)(=O)c1ccc(-c2ccc(NC(=O)c3cc4cc(NS(=O)(=O)c5ccccc5)ccc4o3)cc2)cc1)C(=O)O`, for which the Selectivity in the data set filed under Bos taurus stood at 5.6. The same molecule gave an IC50 at Collagenase 3 of 3.4 nM.

Consider `CC(C)[C@H](NS(=O)(=O)c1ccc(-c2ccc(NC(=O)c3cc4c(OCc5ccccc5)cccc4o3)cc2)cc1)C(=O)O`, for which the Selectivity in the data set filed under Bos taurus is 18.

For the molecule `CC(C)[C@H](NS(=O)(=O)c1ccc(-c2ccc(NC(=O)c3cc4cc([N+](=O)[O-])ccc4o3)cc2)cc1)C(=O)O`, the Selectivity in the data set listed under Bos taurus is 2.8. In addition, the results for the half-inhibitory concentration (IC50) (in data set [1]; on Collagenase 3) were 2 nM and 0.7 nM, respectively.

For `CC(C)C[C@H](NS(=O)(=O)c1ccc(-c2ccc(NC(=O)c3cc4ccccc4o3)cc2)cc1)C(=O)O`, the IC50 at Collagenase 3 was found to be 2.19 nM.

Take `CC(=O)Nc1ccc2oc(C(=O)Nc3ccc(-c4ccc(S(=O)(=O)N[C@H](C(=O)O)C(C)C)cc4)cc3)cc2c1`: the Selectivity in the data set filed under Bos taurus worked out at 4.1. For the same molecule, the IC50 in data set [1] came to 4 nM; on Collagenase 3, 0.98 nM.

Usually clearance stands for the rate of elimination divided by the concentration. A higher clearance goes with efficient removal. Broadly, the half-life is the time in which the quantity being followed falls by half. What is called bioavailability is the share of a dose that reaches the circulation, judged against a reference dose that is usually intravenous. With `CC(C)[C@H](NS(=O)(=O)c1ccc(-c2ccc(NC(=O)c3cc4ccccc4o3)cc2)cc1)C(=O)O`, the IC50 against Interstitial collagenase was above 16000 nM; in data set [1] it was 5 nM. In [3], this molecule registered a clearance of 2 mL/min/kg. Moreover, the half-life in data set [4] worked out at 3 h; in [6] it was 3.7 h. Besides, the bioavailability in data set [5] turned out to be 24%.

Regarding `CC(C)[C@H](NS(=O)(=O)c1ccc(-c2ccc(NC(=O)c3cc4cc(Cl)ccc4o3)cc2)cc1)C(=O)O`, the Selectivity in the data set filed under Bos taurus came to 5.3. Further, the values for the IC50 (in data set [1]; against Collagenase 3) were 3.2 nM and 0.6 nM, respectively.

On Collagenase 3, `NC(=O)C[C@H](NS(=O)(=O)c1ccc(-c2ccc(NC(=O)c3cc4ccccc4o3)cc2)cc1)C(=O)O` came in with a concentration for half-maximal inhibition (IC50) of 2.53 nM.

Regarding `COc1cccc2oc(C(=O)Nc3ccc(-c4ccc(S(=O)(=O)N[C@H](C(=O)O)C(C)C)cc4)cc3)cc12`, the Selectivity in the data set listed under Bos taurus was 6.9. Also, half-maximal inhibition on Collagenase 3 (IC50) was put at 2.33 nM.

On Collagenase 3, `O=C(NCCCCN1CCOCC1)c1cc2ccccc2o1` had a half-inhibitory concentration (IC50) of 3200 nM.

With `CC(Oc1cccc2oc(C(=O)Nc3ccc(-c4ccc(S(=O)(=O)N[C@H](C(=O)O)C(C)C)cc4)cc3)cc12)C(=O)O` (stereo not given in full), the half-maximal inhibitory concentration (IC50) was determined as 843 nM in data set [7]; 1590 nM in data set [1]; 5600 nM in [8]; 2500 nM in data set [9]; 14.9 nM against Collagenase 3; 20000 nM in data set [2]. The Selectivity in the data set listed under Bos taurus stood at 107.

At Collagenase 3, `CC(C)[C@H](NS(=O)(=O)c1ccc(-c2ccc(NC(=O)c3cc4cc(N)ccc4o3)cc2)cc1)C(=O)O` had an IC50 of 1.5 nM.

Consider `COc1ccc2oc(C(=O)Nc3ccc(-c4ccc(S(=O)(=O)N[C@H](C(=O)O)C(C)C)cc4)cc3)cc2c1`, for which the Selectivity in the data set filed under Bos taurus was determined as 2.8. Moreover, the values for the IC50 (in data set [1]; at Collagenase 3; in data set [2]) were 1.9 nM, 0.66 nM and 1.5 nM, respectively.

Source of the values: ChEMBL document CHEMBL1142820, “Identification of potent and selective MMP-13 inhibitors” (Bioorg Med Chem Lett, 2005).
